In paper PMC6785730 (The Journal of General Physiology, 2019):
Residue numbers refer to the chain shown, from its start. Like-named read-outs stand apart in the source and are kept apart here.

Assays:
[1] = test system: HCN2 C-terminus; details: 10 and 25 µM HCN2 C-terminus, very high ligand levels; ref Ng et al., 2016; cited from earlier work
[2] = test system: HCN2 channel; details: cited from earlier work
[3] = target: T1, T592A HCN2 C-terminus (Mus musculus, UniProt O88703, T592A); assay: ITC binding to T592A HCN2 C-terminus
T1 sequence (O88703 443-645 T592A): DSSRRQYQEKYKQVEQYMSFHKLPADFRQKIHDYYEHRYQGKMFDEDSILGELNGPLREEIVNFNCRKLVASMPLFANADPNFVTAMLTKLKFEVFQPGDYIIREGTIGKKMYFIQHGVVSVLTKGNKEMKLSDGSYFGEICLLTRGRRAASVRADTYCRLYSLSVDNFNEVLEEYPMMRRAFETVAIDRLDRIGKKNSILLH
Summary of the method: (§1)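 HCN2 C-linker/CNBD point mutant (residues 443–645) expressed from an HMT-tagged pET28 vector in Rosetta DE3 pLacI cells, induced 4 h. […] Integrated heats fitted to a one- or two-site independent binding model; ≥3 replicates.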

[4] = target: T2, I630A HCN2 C-terminus (Mus musculus, UniProt O88703, I630A); assay: ITC binding to I630A HCN2 C-terminus; details: for Kd: two-site model, mean ± SEM
T2 sequence (O88703 443-645 I630A): T1 sequence (O88703 443-645 T592A) with A150T, I188A
Summary of the method: as §1

[5] = target: T3, R591A HCN2 C-terminus (Mus musculus, UniProt O88703, R591A); assay: ITC binding to R591A HCN2 C-terminus
T3 sequence (O88703 443-645 R591A): T1 sequence (O88703 443-645 T592A) with R149A, A150T
Summary of the method: as §1

[6] = target: T4, D631A HCN2 C-terminus (Mus musculus, UniProt O88703, D631A); assay: ITC binding to D631A HCN2 C-terminus; details: for Kd: two-site model, mean ± SEM
T4 sequence (O88703 443-645 D631A): T1 sequence (O88703 443-645 T592A) with A150T, D189A

[7] = target: T5, K638A HCN2 C-terminus (Mus musculus, UniProt O88703, K638A); assay: ITC binding to K638A HCN2 C-terminus
T5 sequence (O88703 443-645 K638A): T1 sequence (O88703 443-645 T592A) with A150T, K196A
Summary of the method: as §1

[8] = target: T6, D634A HCN2 C-terminus (Mus musculus, UniProt O88703, D634A); assay: ITC binding to D634A HCN2 C-terminus; details: for Kd: two-site model, mean ± SEM
T6 sequence (O88703 443-645 D634A): T1 sequence (O88703 443-645 T592A) with A150T, D192A
Summary of the method: as §1

[9] = target: T7, I636A HCN2 C-terminus (Mus musculus, UniProt O88703, I636A); assay: ITC binding to I636A HCN2 C-terminus
T7 sequence (O88703 443-645 I636A): T1 sequence (O88703 443-645 T592A) with A150T, I194A

[10] = target: T8, R632A-HMT HCN2 C-linker/CNBD (Mus musculus, UniProt O88703, R632A); assay: ITC binding to R632A-HMT protein; details: two trials
T8 sequence (O88703 443-645 R632A): T1 sequence (O88703 443-645 T592A) with A150T, R190A

[11] = target: T9, wild-type HCN2 C-terminus (Mus musculus, UniProt O88703); assay: ITC binding to wild-type HCN2 C-terminus; details: for n: Wild type, mean ± SEM
T9 sequence (O88703 443-645): T1 sequence (O88703 443-645 T592A) with A150T

[12] = target: T10, I636D HCN2 C-terminus (Mus musculus, UniProt O88703, I636D); assay: ITC binding to I636D HCN2 C-terminus
T10 sequence (O88703 443-645 I636D): T1 sequence (O88703 443-645 T592A) with A150T, I194D

[13] = target: T11, L633A HCN2 C-terminus (Mus musculus, UniProt O88703, L633A); assay: ITC binding to L633A HCN2 C-terminus
T11 sequence (O88703 443-645 L633A): T1 sequence (O88703 443-645 T592A) with A150T, L191A
Summary of the method: as §1

[14] = target: T12, R635A HCN2 C-terminus (Mus musculus, UniProt O88703, R635A); assay: ITC binding to R635A HCN2 C-terminus; details: stoichiometry, single-site model, four trials, three from Ng et al., 2016
T12 sequence (O88703 443-645 R635A): T1 sequence (O88703 443-645 T592A) with A150T, R193A

[15] = target: T9, wild-type HCN2 C-terminus; details: previously found; ref Ng et al., 2016; cited from earlier work
[16] = stoichiometry of high-affinity event
[17] = stoichiometry of low-affinity event
[18] = slope of ΔH at 10°C and 25°C, data of Chow et al., 2012
[19] = single-site independent binding model, mean ± SEM, c value <1
[20] = stoichiometry, single-site model
[21] = single-site independent binding model, mean ± SEM
[22] = high-affinity event, two-site model, mean ± SEM
[23] = low-affinity event, two-site model, mean ± SEM
[24] = read-out: Kd Site 1, model input from ITC
[25] = read-out: Kd Site 2, model input from ITC
[26] = read-out: Kd Site 3, model input from ITC
[27] = read-out: Kd Site 4, model input from ITC

Compound: Nc1ccn([C@@H]2O[C@@H]3COP(=O)(O)O[C@H]3[C@H]2O)c(=O)n1 [cCMP]
- promotion of tetramerization [1]: not able to promote tetramerization
- agonist type [2]: partial agonist

Compound: O=c1[nH]cnc2c1ncn2[C@@H]1O[C@@H]2COP(=O)(O)O[C@H]2[C@H]1O [cIMP]
- promotion of tetramerization [1]: not able to promote tetramerization
- agonist type [2]: partial agonist

Compound: cAMP
- n [3, 16]: 0.23 ± 0.01
- n [3, 17]: 0.56 ± 0.06
- n [4, 16]: 0.28± 0.03
- n [4, 17]: 0.69 ± 0.07
- n [5, 16]: 0.35 ± 0.02
- n [5, 17]: 0.70 ± 0.09
- n [6, 16]: 0.21 ± 0.02
- n [6, 17]: 0.56 ± 0.04
- n [7, 16]: 0.38 ± 0.04
- n [7, 17]: 0.50 ± 0.03
- n [8, 16]: 0.26 ± 0.03
- n [8, 17]: 0.81 ± 0.03
- n [9, 16]: 0.36 ± 0.01
- n [9, 17]: 0.60 ± 0.03
- binding to R632A-HMT protein [10]: not detected
- Hill coefficient [2]: ~1
- EC50 ([2]; read-out: EC50 determined by the Hill equation): ~100 nM
- n [11, 16]: 0.33 ± 0.02
- n [11, 17]: 0.66 ± 0.09
- ΔCp, high-affinity binding [11, 18]: −159 cal/mol/°C
- ΔCp, low-affinity binding [11, 18]: −898 cal/mol/°C
- n [12, 16]: 0.56 ± 0.07
- n [12, 17]: 0.82 ± 0.02
- n [13, 16]: 0.41 ± 0.02
- n [13, 17]: 0.69 ± 0.05

Compound: cGMP
- Kd [3, 19]: 184000 ± 2690 nM
- n [3, 20]: 0.20 ± 0.03
- Kd ([4]; high-affinity event): 490 ± 110 nM
- Kd ([4]; low-affinity event): 7780 ± 310 nM
- n [4, 16]: 0.24 ± 0.05
- n [4, 17]: 0.44 ± 0.05
- Kd [5, 19]: 322000 ± 26700 nM
- n [5, 20]: 2.15E-5 ± 9.20E-6
- n [14]: 0.67 ± 0.09
- Kd ([6]; high-affinity event): 210 ± 60 nM
- Kd ([6]; low-affinity event): 4780 ± 880 nM
- n [6, 16]: 0.20 ± 0.03
- n [6, 17]: 0.63 ± 0.09
- Kd [7, 21]: 14700 ± 2040 nM
- n [7, 20]: 0.47 ± 0.09
- Kd ([8]; high-affinity event): 540 ± 100 nM
- Kd ([8]; low-affinity event): 8040 ± 1320 nM
- n [8, 16]: 0.23 ± 0.04
- n [8, 17]: 0.87 ± 0.14
- Kd [9, 22]: 240 ± 20 nM
- Kd [9, 23]: 3230 ± 150 nM
- Kd [9, 24]: 240 nM
- Kd [9, 25]: 3230 nM
- Kd [9, 26]: 3230 nM
- Kd [9, 27]: 3230 nM
- n [9, 16]: 0.23 ± 0.01
- n [9, 17]: 0.44 ± 0.02
- binding to R632A-HMT protein [10]: not detected
- n [11, 16]: 0.21 ± 0.01
- n [11, 17]: 0.27 ± 0.01
- fold difference between low- and high-affinity binding ([11]; found here): 3 fold
- increase of the high-affinity Kd compared with cAMP binding ([11]; wild-type HCN2 C-terminus): threefold
- increase of the low-affinity Kd compared with cAMP binding ([11]; wild-type HCN2 C-terminus): ~3.4 fold
- Kd [12, 22]: 210 ± 70 nM
- Kd [12, 23]: 1760 ± 510 nM
- Kd [12, 24]: 210 nM
- Kd [12, 25]: 1760 nM
- Kd [12, 26]: 1760 nM
- Kd [12, 27]: 1760 nM
- n [12, 16]: 0.18 ± 0.04
- n [12, 17]: 0.56 ± 0.08
- fold difference between low- and high-affinity binding [15]: 2.3 fold
- Kd [13, 21]: 16500 ± 3200 nM
- n [13, 20]: 0.74 ± 0.09
